Measured values pooled from the literature.
Compare with care: the assays were run in different laboratories.
Target: Mitogen-activated protein kinase kinase kinase 2 (MAP3K2, Homo sapiens, UniProt Q9Y2U5)
Sequence (Q9Y2U5 1-619, as in one of the studies): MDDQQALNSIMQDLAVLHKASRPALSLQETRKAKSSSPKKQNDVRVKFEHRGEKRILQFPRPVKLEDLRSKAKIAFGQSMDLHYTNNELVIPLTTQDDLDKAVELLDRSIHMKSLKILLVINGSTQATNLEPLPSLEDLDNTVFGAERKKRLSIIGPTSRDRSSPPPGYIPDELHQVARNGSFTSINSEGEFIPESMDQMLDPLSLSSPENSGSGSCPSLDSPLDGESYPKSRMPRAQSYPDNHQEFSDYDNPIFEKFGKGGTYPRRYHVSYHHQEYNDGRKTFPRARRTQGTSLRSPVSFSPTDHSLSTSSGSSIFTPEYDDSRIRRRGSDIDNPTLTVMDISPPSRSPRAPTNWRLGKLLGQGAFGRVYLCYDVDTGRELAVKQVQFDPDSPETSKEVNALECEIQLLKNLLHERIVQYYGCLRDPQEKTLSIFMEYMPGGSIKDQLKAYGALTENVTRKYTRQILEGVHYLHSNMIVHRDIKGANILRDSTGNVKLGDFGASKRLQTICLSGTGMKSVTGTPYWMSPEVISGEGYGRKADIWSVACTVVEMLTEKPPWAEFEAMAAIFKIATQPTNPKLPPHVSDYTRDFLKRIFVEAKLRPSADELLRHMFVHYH

Structure (SMILES)	observed	mode	technique	tested at	quantity	result
COc1ccc2oc(-c3ccc4nc(N)oc4c3)c/c(=N\c3ccccc3NC(=O)CCN)c2c1	binding			1 µM	remaining binding	101%
CN1CCN(C(=O)c2ccc(NC(=O)Nc3ccc(N(C)c4ccnc(Nc5ccc(CS(C)(=O)=O)cc5)n4)cc3)cc2)CC1	binding		competition with immobilised ligand	1 µM	remaining binding	38%
CC(C)S(=O)(=O)c1ccc2nccc(Nc3ccc4sc(C5CCCC5)nc4c3)c2c1	enzyme activity	inhibitor		1 µM	activity vs control	103%
Cc1cc(O)c(-c2ccc([C@@H](C)CN(C)C)cc2)c2c1[nH]c(=O)c1sccc12	enzyme activity	inhibitor		0.1 µM	inhibition	-1.76%
C=CC(=O)N1CCC([C@@H]2CCNc3c(C(N)=O)c(-c4ccc(Oc5ccccc5)cc4)nn32)CC1	enzyme activity	inhibitor		1 µM	inhibition	39%
CCCCC(=O)Nc1ccc(-c2ccc3ncn(CCC)c(=O)c3c2)cn1	binding		competition with immobilised ligand	0.5 µM	remaining binding	100%
CO[C@@H]1[C@H](N(C)C(=O)c2ccccc2)C[C@H]2O[C@]1(C)n1c3ccccc3c3c4c(c5c6ccccc6n2c5c31)C(=O)NC4	enzyme activity	inhibitor		1 µM	inhibition	94%
C1=C/COCc2cc(ccc2OCCN2CCCC2)Nc2nccc(n2)-c2cccc(c2)COC/1	binding			0.1 µM	remaining binding	38%
COc1ccc2[nH]c3c4[nH]c5ccc(OC)cc5c4c4c(c3c2c1)C(=O)NC4=O	binding		competition with immobilised ligand	1 µM	remaining binding	85%
C#Cc1cc(-c2cc(Nc3nc(N[C@@H](C)c4ccc(F)cn4)ncc3Cl)n[nH]2)ccc1C=O	enzyme activity	inhibitor		0.2 µM	inhibition	55.2%
